Columns and labels:
Rattus norvegicus [1] = assay: Increase in cholesterol level in Wistar rat liver at 489 umol/kg/day administered through diet for 10 days; format: ADME, organism-based; settings: in vivo, po, 240 h
Rattus norvegicus [2] = assay: Hypolipidemic activity in Wistar rat assessed as reduction in plasma cholesterol level at 489 umol/kg/day administered through diet for 10 days; format: functional; settings: 240 h
Summary of the method: (§1)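 Young male Wistar rats, 170-190 g initial weight, groups of six, given compound mixed thoroughly into Purina Lab Chow ad libitum for 4 or 10 days as stated. Daily dose calculated from food consumption and body weight. Bled by cardiac puncture at end of treatment; plasma cholesterol measured by automated procedure. Expressed as percent reduction versus simultaneous untreated control group; Student's t test.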

Rattus norvegicus [3] = assay: Hypolipidemic activity in Wistar rat assessed as reduction in plasma triglyceride level at 489 umol/kg/day administered through diet for 10 days; format: functional; settings: 240 h
Rattus norvegicus [4] = assay: Increase in liver weight in Wistar rat at 489 umol/kg/day administered through diet for 10 days; format: ADME, organism-based; settings: in vivo, po, 240 h
Rattus norvegicus [5] = assay: Hypolipidemic activity in Wistar rat assessed as reduction in plasma cholesterol level at 98 umol/kg/day administered through diet for 4 days; format: functional; settings: 96 h
Summary of the method: (§2)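 Young male Wistar rats, 170-190 g initial weight, six per group, fed drug mixed thoroughly into Purina Lab Chow ad libitum for the stated days; daily dose calculated from food consumption and body weight. Bled by cardiac puncture at end; plasma cholesterol and triglycerides by automated procedures, expressed as percent reduction versus simultaneous untreated controls; Student's t test.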

Rattus norvegicus [6] = assay: Hypolipidemic activity in Wistar rat assessed as reduction in plasma triglyceride level at 445 umol/kg/day administered through diet; format: functional
Rattus norvegicus [7] = assay: Hypolipidemic activity in Wistar rat assessed as reduction in plasma triglyceride level at 201 umol/kg/day administered through diet for 4 days; format: functional; settings: 96 h; summary of the method: as §2
Rattus norvegicus [8] = assay: Increase in liver weight in Wistar rat at 445 umol/kg/day administered through diet; format: ADME, organism-based; settings: in vivo, po
Rattus norvegicus [9] = assay: Hypolipidemic activity in Wistar rat assessed as reduction in plasma cholesterol level at 201 umol/kg/day administered through diet for 4 days; format: functional; settings: 96 h
Summary of the method: (§3)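 Young male Wistar rats, 170-190 g at start, in groups of six, given compound mixed into Purina Lab Chow ad libitum for 4 or 10 days as stated. Daily dose was calculated from food consumption and body weight. Plasma was taken by cardiac puncture at the end and cholesterol measured by automated procedure. Results are % reduction versus a concurrent untreated control group, with Student's t test.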

Rattus norvegicus [10] = assay: Increase in liver weight in Wistar rat at 201 umol/kg/day administered through diet for 4 days; format: ADME, organism-based; settings: in vivo, po, 96 h
Rattus norvegicus [11] = assay: Increase in cholesterol level in Wistar rat liver at 445 umol/kg/day administered through diet; format: ADME, organism-based; settings: in vivo, po
Rattus norvegicus [12] = assay: Increase in liver weight in Wistar rat at 98 umol/kg/day administered through diet for 4 days; format: ADME, organism-based; settings: in vivo, po, 96 h
Rattus norvegicus [13] = assay: Increase in cholesterol level in Wistar rat liver at 201 umol/kg/day administered through diet for 4 days; format: ADME, organism-based; settings: in vivo, po, 96 h
Rattus norvegicus [14] = assay: Increase in cholesterol level in Wistar rat liver at 98 umol/kg/day administered through diet for 4 days; format: ADME, organism-based; settings: in vivo, po, 96 h
Rattus norvegicus [15] = assay: Hypolipidemic activity in Wistar rat assessed as reduction in plasma triglyceride level at 98 umol/kg/day administered through diet for 4 days; format: functional; settings: 96 h
Rattus norvegicus [16] = assay: Hypolipidemic activity in Wistar rat assessed as reduction in plasma cholesterol level at 445 umol/kg/day administered through diet; format: functional
Summary of the method: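 Young male Wistar rats (170-190 g initial weight) in groups of six, fed test compound admixed to Purina Lab Chow ad libitum. Actual daily dose derived from recorded food intake and body weight. Cardiac puncture blood taken at end of treatment; plasma cholesterol determined by automated method. Percent reduction from concurrently run untreated controls, significance by Student's t test.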

Rattus norvegicus [17] = assay: Increase in cholesterol level in Wistar rat liver at 407 umol/kg/day administered through diet for 4 days; format: ADME, organism-based; settings: in vivo, po, 96 h
Rattus norvegicus [18] = assay: Hypolipidemic activity in Wistar rat assessed as reduction in plasma triglyceride level at 149 umol/kg/day administered through diet for 10 days; format: functional; settings: 240 h, read-out: INH; summary of the method: as §2
Rattus norvegicus [19] = assay: Increase in cholesterol level in Wistar rat liver at 511 umol/kg/day administered through diet for 10 days; format: ADME, organism-based; settings: in vivo, po, 240 h
Rattus norvegicus [20] = assay: Increase in cholesterol level in Wistar rat liver at 149 umol/kg/day administered through diet for 10 days; format: ADME, organism-based; settings: in vivo, po, 240 h
Rattus norvegicus [21] = assay: Hypolipidemic activity in Wistar rat assessed as reduction in plasma cholesterol level at 407 umol/kg/day administered through diet for 4 days; format: functional; settings: 96 h; summary of the method: as §3
Rattus norvegicus [22] = assay: Increase in cholesterol level in Wistar rat liver at 275 umol/kg/day administered through diet for 10 days; format: ADME, organism-based; settings: in vivo, po, 240 h
Rattus norvegicus [23] = assay: Increase in liver weight in Wistar rat at 407 umol/kg/day administered through diet for 4 days; format: ADME, organism-based; settings: in vivo, po, 96 h
Rattus norvegicus [24] = assay: Hypolipidemic activity in Wistar rat assessed as reduction in plasma triglyceride level at 275 umol/kg/day administered through diet for 10 days; format: functional; settings: 240 h; summary of the method: as §2
Rattus norvegicus [25] = assay: Increase in liver weight in Wistar rat at 511 umol/kg/day administered through diet for 10 days; format: ADME, organism-based; settings: in vivo, po, 240 h
Rattus norvegicus [26] = assay: Increase in liver weight in Wistar rat at 149 umol/kg/day administered through diet for 10 days; format: ADME, organism-based; settings: in vivo, po, 240 h
Rattus norvegicus [27] = assay: Hypolipidemic activity in Wistar rat assessed as reduction in plasma triglyceride level at 511 umol/kg/day administered through diet for 10 days; format: functional; settings: 240 h
Rattus norvegicus [28] = assay: Hypolipidemic activity in Wistar rat assessed as reduction in plasma cholesterol level at 275 umol/kg/day administered through diet for 10 days; format: functional; settings: 240 h; summary of the method: as §3
Rattus norvegicus [29] = assay: Hypolipidemic activity in Wistar rat assessed as reduction in plasma cholesterol level at 511 umol/kg/day administered through diet for 10 days; format: functional; settings: 240 h; summary of the method: as §1
Rattus norvegicus [30] = assay: Hypolipidemic activity in Wistar rat assessed as reduction in plasma cholesterol level at 149 umol/kg/day administered through diet for 10 days; format: functional; settings: 240 h; summary of the method: as §3
Rattus norvegicus [31] = assay: Hypolipidemic activity in Wistar rat assessed as reduction in plasma triglyceride level at 407 umol/kg/day administered through diet for 4 days; format: functional; settings: 96 h
Rattus norvegicus [32] = assay: Increase in liver weight in Wistar rat at 275 umol/kg/day administered through diet for 10 days; format: ADME, organism-based; settings: in vivo, po, 240 h
Rattus norvegicus [33] = assay: Hypolipidemic activity in Wistar rat assessed as reduction in plasma triglyceride level at 462 umol/kg/day administered through diet for 10 days; format: functional; settings: 240 h
Rattus norvegicus [34] = assay: Hypolipidemic activity in Wistar rat assessed as reduction in plasma cholesterol level at 462 umol/kg/day administered through diet for 10 days; format: functional; settings: 240 h; summary of the method: as §1
Rattus norvegicus [35] = assay: Hypolipidemic activity in Wistar rat assessed as reduction in plasma cholesterol level at 453 umol/kg/day administered through diet for 4 days; format: functional; settings: 96 h; summary of the method: as §1
Rattus norvegicus [36] = assay: Increase in cholesterol level in Wistar rat liver at 462 umol/kg/day administered through diet for 10 days; format: ADME, organism-based; settings: in vivo, po, 240 h
Rattus norvegicus [37] = assay: Hypolipidemic activity in Wistar rat assessed as reduction in plasma triglyceride level at 453 umol/kg/day administered through diet for 4 days; format: functional; settings: 96 h
Rattus norvegicus [38] = assay: Increase in liver weight in Wistar rat at 462 umol/kg/day administered through diet for 10 days; format: ADME, organism-based; settings: in vivo, po, 240 h
Rattus norvegicus [39] = assay: Increase in liver weight in Wistar rat at 453 umol/kg/day administered through diet for 4 days; format: ADME, organism-based; settings: in vivo, po, 96 h

SMILES: CCCCCCCCCCOc1ccc(C(=O)OC)cc1
- Activity (Rattus norvegicus [1]): 43%
- inhibition in vivo at 489 µmol/kg (Rattus norvegicus [2]): 36%
- inhibition in vivo at 489 µmol/kg (Rattus norvegicus [3]): 94%
- Activity (Rattus norvegicus [4]): 19%

SMILES: CCCCCCCCCCCCCCOc1ccc(C(=O)OC)cc1
- inhibition in vivo at 98 µmol/kg (Rattus norvegicus [5]): 27%
- inhibition in vivo at 445 µmol/kg (Rattus norvegicus [6]): 49%
- inhibition in vivo at 201 µmol/kg (Rattus norvegicus [7]): 70%
- Activity (Rattus norvegicus [8]): 7%
- inhibition in vivo at 201 µmol/kg (Rattus norvegicus [9]): 23%
- Activity (Rattus norvegicus [10]): 0%
- Activity (Rattus norvegicus [11]): 12%
- Activity (Rattus norvegicus [12]): 0%
- Activity (Rattus norvegicus [13]): 12%
- Activity (Rattus norvegicus [14]): 0%
- inhibition in vivo at 98 µmol/kg (Rattus norvegicus [15]): 72%
- inhibition in vivo at 445 µmol/kg (Rattus norvegicus [16]): 6%

SMILES: CCCCCCCCCCCCCCOc1ccc(C(=O)O)cc1
- Activity (Rattus norvegicus [17]): 1%
- inhibition in vivo at 149 µmol/kg (Rattus norvegicus [18]): 49%
- Activity (Rattus norvegicus [19]): 2%
- Activity (Rattus norvegicus [20]): 7%
- inhibition in vivo at 407 µmol/kg (Rattus norvegicus [21]): 31%
- Activity (Rattus norvegicus [22]): 4%
- Activity (Rattus norvegicus [23]): 14%
- inhibition in vivo at 275 µmol/kg (Rattus norvegicus [24]): 46%
- Activity (Rattus norvegicus [25]): 19%
- Activity (Rattus norvegicus [26]): 7%
- inhibition in vivo at 511 µmol/kg (Rattus norvegicus [27]): 36%
- inhibition in vivo at 275 µmol/kg (Rattus norvegicus [28]): 33%
- inhibition in vivo at 511 µmol/kg (Rattus norvegicus [29]): 24%
- inhibition in vivo at 149 µmol/kg (Rattus norvegicus [30]): 16%
- inhibition in vivo at 407 µmol/kg (Rattus norvegicus [31]): 39%
- Activity (Rattus norvegicus [32]): 20%

SMILES: CCCCCCCCCCCCCCOc1cccc(C(=O)OC)c1
- inhibition in vivo at 462 µmol/kg (Rattus norvegicus [33]): 59%
- inhibition in vivo at 462 µmol/kg (Rattus norvegicus [34]): 24%
- inhibition in vivo at 453 µmol/kg (Rattus norvegicus [35]): 0%
- Activity (Rattus norvegicus [36]): 12%
- inhibition in vivo at 453 µmol/kg (Rattus norvegicus [37]): 51%
- Activity (Rattus norvegicus [38]): 0%
- Activity (Rattus norvegicus [39]): 0%

From ChEMBL document CHEMBL3272012, “5-(Tetradecyloxy)-2-furancarboxylic acid and related hypolipidemic fatty acid-like alkyloxyarylcarboxylic acids” (J Med Chem, 1977)
